Active and inactive are the calls of the source. No cut-off for these calls is given here.
What was measured:
PBMC [1] = assay: Immunomodulatory activity in human PBMC assessed as induction of MIP1alpha at 50 ug/ml after 24 hrs; assay type: functional, cell-based
Method in brief: (§1)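 Human PBMCs plated at 5 × 10^6 cells/mL; compounds dissolved in PBS added at various concentrations, 37 °C for 24 h. Supernatant cytokines/chemokines quantified with human Luminex multiplex kit.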

PBMC [2] = assay: Immunomodulatory activity in human PBMC assessed as induction of IL1-beta at 50 ug/ml after 24 hrs; assay type: functional, cell-based; method in brief: as §1
Homo sapiens [3] = species on record: Homo sapiens; assay: Immunostimulatory activity in human mDC assessed as induction of IP10 at 100 ug/ml after 24 hrs; assay type: functional
Method in brief: (§2)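 Human mDCs isolated from PBMCs by CD19+ B-cell depletion then BDCA1 positive selection; plated at 1 × 10^6 cells/mL, compounds in PBS, 37 °C for 24 h; supernatant cytokines by human Luminex multiplex. Representative of four independent experiments.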

[4] = Metabolic stability in human serum assessed as full length product remaining after 10 mins by HPLC; assay type: ADME, cell-free; settings: read-out: Stability
Method in brief: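 About 0.5 A260 units compound in 1% human serum in PBS, 37 °C; aliquot taken at 10 min, analysed by anion-exchange HPLC for percent intact full-length product.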

PBMC [5] = assay: Immunomodulatory activity in human PBMC assessed as induction of IFNalpha at 50 ug/ml after 24 hrs; assay type: functional, cell-based; method in brief: as §1
PBMC [6] = assay: Immunomodulatory activity in human PBMC assessed as induction of IL12 at 50 ug/ml after 24 hrs; assay type: functional, cell-based; method in brief: as §1
PBMC [7] = assay: Immunomodulatory activity in human PBMC assessed as induction of IL6 at 50 ug/ml after 24 hrs; assay type: functional, cell-based; method in brief: as §1
Homo sapiens [8] = species on record: Homo sapiens; assay: Immunostimulatory activity in human mDC assessed as induction of IFNalpha at 100 ug/ml after 24 hrs; assay type: functional; method in brief: as §2
[9] = molecular target: T1, Toll-like receptor 7 (Homo sapiens) (UniProt Q9NYK1); assay: Activation of human TLR7 expressed in HEK293XL assessed as fold induction of NF-kappaB activity at 50 ug/ml after 18 hrs by reporter gene assay relative to control
T1 sequence (whole entry): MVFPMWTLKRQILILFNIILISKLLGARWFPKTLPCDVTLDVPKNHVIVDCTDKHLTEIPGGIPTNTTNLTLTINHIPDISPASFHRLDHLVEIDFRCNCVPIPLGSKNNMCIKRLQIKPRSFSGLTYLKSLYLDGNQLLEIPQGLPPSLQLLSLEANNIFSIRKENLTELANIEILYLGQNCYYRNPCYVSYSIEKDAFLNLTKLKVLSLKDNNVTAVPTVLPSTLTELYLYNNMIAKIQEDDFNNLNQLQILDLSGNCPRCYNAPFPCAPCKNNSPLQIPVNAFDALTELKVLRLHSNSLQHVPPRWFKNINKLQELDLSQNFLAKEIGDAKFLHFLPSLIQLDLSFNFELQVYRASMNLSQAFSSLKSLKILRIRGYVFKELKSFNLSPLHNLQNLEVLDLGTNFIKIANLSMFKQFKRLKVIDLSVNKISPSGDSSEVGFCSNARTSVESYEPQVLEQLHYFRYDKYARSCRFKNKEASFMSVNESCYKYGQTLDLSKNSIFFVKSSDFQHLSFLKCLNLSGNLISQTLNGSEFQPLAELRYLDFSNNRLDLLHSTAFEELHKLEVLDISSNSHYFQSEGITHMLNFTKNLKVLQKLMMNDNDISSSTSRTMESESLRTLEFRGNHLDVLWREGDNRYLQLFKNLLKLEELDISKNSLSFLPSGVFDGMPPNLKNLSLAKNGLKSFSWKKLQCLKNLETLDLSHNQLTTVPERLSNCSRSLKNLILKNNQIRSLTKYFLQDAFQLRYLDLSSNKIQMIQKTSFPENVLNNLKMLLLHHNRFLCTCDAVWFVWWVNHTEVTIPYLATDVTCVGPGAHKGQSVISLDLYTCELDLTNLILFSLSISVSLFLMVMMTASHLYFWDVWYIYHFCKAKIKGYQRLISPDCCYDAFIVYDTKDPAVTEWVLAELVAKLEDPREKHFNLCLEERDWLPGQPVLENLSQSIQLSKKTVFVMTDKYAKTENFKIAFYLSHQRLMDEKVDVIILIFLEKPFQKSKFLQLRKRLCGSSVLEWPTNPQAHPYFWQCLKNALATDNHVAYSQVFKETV
Method in brief: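 HEK293 cells stably expressing human TLR7 or TLR8, transiently transfected with SEAP reporter plasmid; medium replaced, SIMRA compounds added, 18 h incubation. Supernatant SEAP measured by QuantiBlue; expressed as fold increase in NF-κB activity over PBS control. Tabulated data at 50 μg/mL, representative of three independent experiments.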

Homo sapiens [10] = species on record: Homo sapiens; assay: Immunostimulatory activity in human mDC assessed as induction of TNFalpha at 100 ug/ml after 24 hrs; assay type: functional; method in brief: as §2
PBMC [11] = assay: Immunomodulatory activity in human PBMC assessed as induction of MCP1 at 50 ug/ml after 24 hrs; assay type: functional, cell-based; method in brief: as §1
Homo sapiens [12] = species on record: Homo sapiens; assay: Immunostimulatory activity in human mDC assessed as induction of IL6 at 100 ug/ml after 24 hrs; assay type: functional; method in brief: as §2
PBMC [13] = assay: Immunomodulatory activity in human PBMC assessed as induction of IP10 at 50 ug/ml after 24 hrs; assay type: functional, cell-based; method in brief: as §1
[14] = molecular target: Toll-like receptor 3 (Homo sapiens) (UniProt O15455); assay: Activation of human TLR3 expressed in HEK293 assessed as induction of NF-kappaB activity reporter gene assay; assay type: cell-based
Sequence of Toll-like receptor 3 (Homo sapiens) (O15455 whole entry): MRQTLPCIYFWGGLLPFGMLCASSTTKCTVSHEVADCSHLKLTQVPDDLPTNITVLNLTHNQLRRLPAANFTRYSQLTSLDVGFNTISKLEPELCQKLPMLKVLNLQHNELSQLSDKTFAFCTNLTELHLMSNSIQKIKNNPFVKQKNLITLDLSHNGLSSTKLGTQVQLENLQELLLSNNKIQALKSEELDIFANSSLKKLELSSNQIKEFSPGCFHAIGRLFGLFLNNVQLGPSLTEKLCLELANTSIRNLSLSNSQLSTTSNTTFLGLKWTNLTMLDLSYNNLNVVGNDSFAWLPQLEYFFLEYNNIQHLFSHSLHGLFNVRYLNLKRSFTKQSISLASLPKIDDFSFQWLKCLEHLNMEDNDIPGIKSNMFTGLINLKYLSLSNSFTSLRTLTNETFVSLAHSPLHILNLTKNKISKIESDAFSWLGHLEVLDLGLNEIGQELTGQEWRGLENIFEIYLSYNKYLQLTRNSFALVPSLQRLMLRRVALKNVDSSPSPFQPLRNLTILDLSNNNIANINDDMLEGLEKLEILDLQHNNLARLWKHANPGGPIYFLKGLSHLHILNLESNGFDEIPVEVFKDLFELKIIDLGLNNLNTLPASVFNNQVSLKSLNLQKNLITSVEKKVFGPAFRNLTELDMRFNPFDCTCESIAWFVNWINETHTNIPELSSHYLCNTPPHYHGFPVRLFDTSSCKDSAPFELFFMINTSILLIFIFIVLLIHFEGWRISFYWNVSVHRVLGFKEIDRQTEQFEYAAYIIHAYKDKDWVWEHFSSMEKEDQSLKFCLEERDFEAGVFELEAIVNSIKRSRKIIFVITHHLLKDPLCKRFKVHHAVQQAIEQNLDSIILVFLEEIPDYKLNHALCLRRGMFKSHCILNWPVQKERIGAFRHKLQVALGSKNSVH

Homo sapiens [15] = species on record: Homo sapiens; assay: Immunostimulatory activity in human pDC assessed as induction of IP10 at 100 ug/ml after 24 hrs; assay type: functional
Method in brief: (§3)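 Human pDCs plated at 1 × 10^6 cells/mL; compounds in PBS added, 37 °C for 24 h; supernatant cytokines/chemokines by human Luminex multiplex kit.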

Homo sapiens [16] = species on record: Homo sapiens; assay: Immunostimulatory activity in human mDC assessed as induction of IL12 at 100 ug/ml after 24 hrs; assay type: functional; method in brief: as §2
PBMC [17] = assay: Immunomodulatory activity in human PBMC assessed as induction of TNFalpha at 50 ug/ml after 24 hrs; assay type: functional, cell-based; method in brief: as §1
Homo sapiens [18] = species on record: Homo sapiens; assay: Immunostimulatory activity in human pDC assessed as induction of IL6 at 100 ug/ml after 24 hrs; assay type: functional; method in brief: as §3
Homo sapiens [19] = species on record: Homo sapiens; assay: Ratio of human TLR7 activity to human TLR8 activity
Method in brief: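 TLR7/TLR8 ratio computed from fold NF-κB (SEAP reporter) activation in HEK293 cells stably expressing human TLR7 versus TLR8, compounds at 50 μg/mL, 18 h exposure; representative of three independent experiments.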

PBMC [20] = assay: Immunomodulatory activity in human PBMC assessed as induction of MIP1beta at 50 ug/ml after 24 hrs; assay type: functional, cell-based; method in brief: as §1
Homo sapiens [21] = species on record: Homo sapiens; assay: Immunostimulatory activity in human pDC assessed as induction of IFNalpha at 100 ug/ml after 24 hrs; assay type: functional; method in brief: as §3

Row | SMILES | Activity (PBMC [1]) | Activity (PBMC [2]) | Activity (Homo sapiens [3]) | remaining at 10 min [4] | Activity (PBMC [5]) | Activity (PBMC [6]) | Activity (PBMC [7]) | Activity (Homo sapiens [8]) | fold change (FC) [9] | Activity (Homo sapiens [10]) | Activity (PBMC [11]) | Activity (Homo sapiens [12]) | Activity (PBMC [13]) | Activity [14] | Activity (Homo sapiens [15]) | Activity (Homo sapiens [16]) | Activity (PBMC [17]) | Activity (Homo sapiens [18]) | Activity (PBMC [20]) | further results
1 | Nc1ccn([C@@H]2O[C@H](COP(=O)(S)O[C@H]3[C@@H](O)[C@H](n4cnc5c(=O)[nH]c(N)nc54)O[C@@H]3COP(=O)(S)O[C@H]3[C@@H](O)[C@H](n4ccc(=O)[nH]c4=O)O[C@@H]3COP(=O)(S)OCCCO)[C@@H](OP(=O)(S)OC[C@H]3O[C@@H](n4ccc(=O)[nH]c4=O)[C@H](O)[C@@H]3OP(=O)(S)OC[C@H]3O[C@@H](n4cnc5c(=O)[nH]c(N)nc54)[C@H](O)[C@@H]3OP(=O)(S)OC[C@H]3O[C@@H](n4ccc(N)nc4=O)[C@H](O)[C@@H]3OP(=O)(S)OC[C@H]3O[C@@H](n4ccc(=O)[nH]c4=O)[C@H](O)[C@@H]3OP(=O)(S)OC[C@H]3O[C@@H](n4ccc(=O)[nH]c4=O)[C@H](O)[C@@H]3OP(=O)(S)OC[C@H]3O[C@@H](n4cnc5c(=O)[nH]c(N)nc54)[C@H](O)[C@@H]3OP(=O)(S)OC[C@H]3O[C@@H](n4ccc(=O)[nH]c4=O)[C@H](O)[C@@H]3OP(=O)(S)OC[C@H]3O[C@@H](n4cnc5c(=O)[nH]c(N)nc54)[C@H](O)[C@@H]3OP(=O)(S)OCC(O)COP(=O)(S)O[C@H]3[C@@H](O)[C@H](n4cnc5c(=O)[nH]c(N)nc54)O[C@@H]3COP(=O)(S)O[C@H]3[C@@H](O)[C@H](n4ccc(=O)[nH]c4=O)O[C@@H]3COP(=O)(S)O[C@H]3[C@@H](O)[C@H](n4cnc5c(=O)[nH]c(N)nc54)O[C@@H]3COP(=O)(S)O[C@H]3[C@@H](O)[C@H](n4ccc(=O)[nH]c4=O)O[C@@H]3COP(=O)(S)O[C@H]3[C@@H](O)[C@H](n4ccc(=O)[nH]c4=O)O[C@@H]3COP(=O)(S)O[C@H]3[C@@H](O)[C@H](n4ccc(N)nc4=O)O[C@@H]3COP(=O)(S)O[C@H]3[C@@H](O)[C@H](n4cnc5c(=O)[nH]c(N)nc54)O[C@@H]3COP(=O)(S)O[C@H]3[C@@H](O)[C@H](n4ccc(=O)[nH]c4=O)O[C@@H]3COP(=O)(S)O[C@H]3[C@@H](O)[C@H](n4ccc(N)nc4=O)O[C@@H]3COP(=O)(S)O[C@H]3[C@@H](O)[C@H](n4cnc5c(=O)[nH]c(N)nc54)O[C@@H]3COP(=O)(S)O[C@H]3[C@@H](O)[C@H](n4ccc(=O)[nH]c4=O)O[C@@H]3COP(=O)(S)OCCCO)[C@H]2O)c(=O)n1 (stereo partly specified) | 4760 pg/mL | 568 pg/mL | Active | 78% | 56 pg/mL | 570 pg/mL | 3980 pg/mL | Active | 0.5 | Active | 46700 pg/mL | Active | 24 pg/mL | inactive | Active | Active | 541 pg/mL | Active | 5730 pg/mL | Ratio (Homo sapiens [19]): 0.1
2 | Nc1ncnc2c1ncn2[C@@H]1O[C@H](CO)[C@@H](OP(=O)(S)OC[C@H]2O[C@@H](n3cnc4c(N)ncnc43)[C@H](O)[C@@H]2OP(=O)(S)OC[C@H]2O[C@@H](n3cnc4c(N)ncnc43)[C@H](O)[C@@H]2OP(=O)(S)OC[C@H]2O[C@@H](n3cnc4c(N)ncnc43)[C@H](O)[C@@H]2OP(=O)(S)OC[C@H]2O[C@@H](n3cnc4c(N)ncnc43)[C@H](O)[C@@H]2OP(=O)(S)OC[C@H]2O[C@@H](n3cnc4c(N)ncnc43)[C@H](O)[C@@H]2OP(=O)(S)OC[C@H]2O[C@@H](n3cnc4c(N)ncnc43)[C@H](O)[C@@H]2OP(=O)(S)OC[C@H]2O[C@@H](n3cnc4c(N)ncnc43)[C@H](O)[C@@H]2OP(=O)(S)OC[C@H]2O[C@@H](n3cnc4c(N)ncnc43)[C@H](O)[C@@H]2OP(=O)(S)OC[C@H]2O[C@@H](n3cnc4c(N)ncnc43)[C@H](O)[C@@H]2OP(=O)(S)OC[C@H]2O[C@@H](n3cnc4c(N)ncnc43)[C@H](O)[C@@H]2OP(=O)(S)OCC(O)COP(=O)(S)O[C@H]2[C@@H](O)[C@H](n3cnc4c(N)ncnc43)O[C@@H]2COP(=O)(S)O[C@H]2[C@@H](O)[C@H](n3cnc4c(N)ncnc43)O[C@@H]2COP(=O)(S)O[C@H]2[C@@H](O)[C@H](n3cnc4c(N)ncnc43)O[C@@H]2COP(=O)(S)O[C@H]2[C@@H](O)[C@H](n3cnc4c(N)ncnc43)O[C@@H]2COP(=O)(S)O[C@H]2[C@@H](O)[C@H](n3cnc4c(N)ncnc43)O[C@@H]2COP(=O)(S)O[C@H]2[C@@H](O)[C@H](n3cnc4c(N)ncnc43)O[C@@H]2COP(=O)(S)O[C@H]2[C@@H](O)[C@H](n3cnc4c(N)ncnc43)O[C@@H]2COP(=O)(S)O[C@H]2[C@@H](O)[C@H](n3cnc4c(N)ncnc43)O[C@@H]2COP(=O)(S)O[C@H]2[C@@H](O)[C@H](n3cnc4c(N)ncnc43)O[C@@H]2COP(=O)(S)O[C@H]2[C@@H](O)[C@H](n3cnc4c(N)ncnc43)O[C@@H]2COP(=O)(S)O[C@H]2[C@@H](O)[C@H](n3cnc4c(N)ncnc43)O[C@@H]2CO)[C@H]1O (stereo partly specified) | 43 pg/mL | 28 pg/mL | inactive | 92% | 12 pg/mL | 138 pg/mL | 12 pg/mL | inactive | 0.3 | inactive | 724 pg/mL | inactive | 4 pg/mL | inactive | inactive | inactive | 0 pg/mL | inactive | 83 pg/mL | Activity (Homo sapiens [21]): inactive; Activity (Homo sapiens [19]): Active

— ChEMBL document CHEMBL1154352, “Toll-like receptor 7 selective synthetic oligoribonucleotide agonists: synthesis and structure-activity relationship studies” (J Med Chem, 2009)
